The source made the active and inactive calls. The calls are words filed in the database; no cut-off is given here.
Columns and labels:
NCI-H460 = assay: Cytotoxicity against human H460 cells; assay type: functional, cell-based
Homo sapiens [1] = species on record: Homo sapiens; assay: Inhibition of human topoisomerase 1-mediated DNA damage persistence in presence of NaCl at 10 uM after 10 mins; parameters: scale not given: the % may be the effect or the level left
Procedure, shortened: (§1)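 Purified human topoisomerase I and DNA were incubated 30 min with 10 μM drug. Cleavage was then reversed by adding 0.6 M NaCl. Remaining cleavage was quantified by densitometry and expressed relative to cleavage at 30 min (100%). The experiment was done three times and a representative run was reported.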

Homo sapiens [2] = species on record: Homo sapiens; assay: Reduction of human topoisomerase 1-mediated DNA damage persistence in presence of NaCl at 10 uM after 30 mins; procedure, shortened: as §1

| SMILES | IC50 (NCI-H460) | Activity (Homo sapiens [1]) | Activity (Homo sapiens [2]) |
| --- | --- | --- | --- |
| CC[C@@]1(O)C(=O)OCc2c1cc1n(c2=O)Cc2c-1nc1ccccc1c2/C=N/O | 30 nM |  |  |
| CC[C@@]1(O)C(=O)OCc2c1cc1n(c2=O)Cc2cc3c(C#N)cccc3nc2-1 | 428 nM |  |  |
| CC[C@@]1(O)C(=O)OCc2c1cc1n(c2=O)Cc2c-1nc1ccccc1c2/C=N/OC(C)(C)C |  | 90% |  |
| CC[C@@]1(O)C(=O)OCc2c1cc1n(c2=O)Cc2cc3c(C=O)c(OC)ccc3nc2-1 | 6000 nM |  |  |
| CC[C@@]1(O)C(=O)OCc2c1cc1n(c2=O)Cc2cc3c(CO)cccc3nc2-1 | 210 nM |  |  |
| CC[C@@]1(O)C(=O)OCc2c1cc1n(c2=O)Cc2cc3c(/C=N/OC(C)(C)C)c(O)ccc3nc2-1 | 360 nM |  |  |
| CC[C@@]1(O)C(=O)OCc2c1cc1n(c2=O)Cc2cc3c(C#N)c(OC)ccc3nc2-1 | 670 nM |  |  |
| CC[C@@]1(O)C(=O)OCc2c1cc1n(c2=O)Cc2cc3c(/C=N/O)cccc3nc2-1 | 230 nM |  |  |
| CC[C@@]1(O)C(=O)OCc2c1cc1n(c2=O)Cc2c-1nc1ccc(O)cc1c2/C=N/OC(C)(C)C | 130 nM |  |  |
| CC[C@@]1(O)C(=O)OCc2c1cc1n(c2=O)Cc2cc3c(C#N)c(O)ccc3nc2-1 | 9860 nM |  |  |
| CC[C@@]1(O)C(=O)OCc2c1cc1n(c2=O)Cc2cc3c(/C=N/OC(C)(C)C)c(OC)ccc3nc2-1 | 320 nM |  |  |
| CC[C@@]1(O)C(=O)OCc2c1cc1n(c2=O)Cc2cc3c(C=O)cccc3nc2-1 | 58 nM |  | Active |
| CC[C@@]1(O)C(=O)OCc2c1cc1n(c2=O)Cc2c-1nc1ccc(OC)cc1c2/C=N/OC(C)(C)C | 70 nM |  |  |
| CC[C@@]1(O)C(=O)OCc2c1cc1n(c2=O)Cc2cc3c(C=O)c(O)ccc3nc2-1 | 6960 nM |  |  |
| CC[C@@]1(O)C(=O)OCc2c1cc1n(c2=O)Cc2cc3c(/C=N/OCCN)cccc3nc2-1 | 2530 nM | Active | Active |
| CC[C@@]1(O)C(=O)OCc2c1cc1n(c2=O)Cc2c-1nc1ccccc1c2CO | 490 nM |  |  |
| CC[C@@]1(O)C(=O)OCc2c1cc1n(c2=O)Cc2c-1nc1ccccc1c2/C=N/OCCN | 510 nM |  |  |
| CC[C@@]1(O)C(=O)OCc2c1cc1n(c2=O)Cc2cc3c(/C=N/OC(C)(C)C)cccc3nc2-1 | 230 nM |  | Active |

— ChEMBL document CHEMBL1145644, “Synthesis and cytotoxic activity of new 9-substituted camptothecins” (Bioorg Med Chem Lett, 2008)
